Activity calls are given as the source filed them. The calls are words filed in the database; no cut-off is given here.
Assays:
[1] = system: Plasmodium berghei; experiment: Antimalarial activity against Plasmodium berghei infected in mouse assessed as change in mean survival time at 20 mg/kg, sc by Rane test; format: functional; conditions: route subcutaneous
Summary of the method: (§1)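 Mice were infected with P. berghei 3 days before drug. The compound was usually given subcutaneously in sesame or peanut oil at 20 to 640 mg/kg. Activity was read as the extension of mean survival time (ΔMST, days) of treated mice over infected controls.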

[2] = system: Plasmodium berghei; experiment: Antimalarial activity against Plasmodium berghei infected in mouse assessed as change in mean survival time at 40 mg/kg, sc by Rane test; format: functional; conditions: route subcutaneous; summary of the method: as §1
[3] = system: Plasmodium berghei; experiment: Antimalarial activity against Plasmodium berghei infected in mouse assessed as change in mean survival time at 80 mg/kg, sc by Rane test; format: functional; conditions: route subcutaneous; summary of the method: as §1
[4] = system: Plasmodium berghei; experiment: Antimalarial activity against Plasmodium berghei infected in mouse assessed as disease cure at 160 mg/kg, sc by Rane test; format: functional, organism-based; set-up: dose 160 mg/kg
[5] = system: Plasmodium berghei; experiment: Antimalarial activity against Plasmodium berghei infected in mouse assessed as disease cure at 320 mg/kg, sc by Rane test; format: functional, organism-based; set-up: dose 320 mg/kg
[6] = system: Plasmodium berghei; experiment: Antimalarial activity against Plasmodium berghei infected in mouse assessed as disease cure at 640 mg/kg, sc by Rane test; format: functional, organism-based; set-up: dose 640 mg/kg
[7] = system: Mus musculus; experiment: Toxicity in mouse infected with Plasmodium berghei assessed as animal death at 640 mg/kg, sc; format: organism-based; set-up: dose 640 mg/kg, route subcutaneous; conditions: in vivo
[8] = system: Plasmodium cynomolgi; experiment: Antimalarial activity against Plasmodium cynomolgi infected in rhesus monkey at 1 mg/kg administered daily for 7 days; format: functional, organism-based; set-up: dose 1 mg/kg
[9] = system: Plasmodium berghei; experiment: Antimalarial activity against Plasmodium berghei infected in mouse assessed as change in mean survival time at 160 mg/kg, sc by Rane test; format: functional; conditions: route subcutaneous; summary of the method: as §1
[10] = system: Plasmodium berghei; experiment: Antimalarial activity against Plasmodium berghei infected in mouse assessed as change in mean survival time at 320 mg/kg, sc by Rane test; format: functional; conditions: route subcutaneous; summary of the method: as §1
[11] = system: Plasmodium berghei; experiment: Antimalarial activity against Plasmodium berghei infected in mouse assessed as change in mean survival time at 640 mg/kg, sc by Rane test; format: functional; conditions: route subcutaneous; summary of the method: as §1
[12] = system: Plasmodium cynomolgi; experiment: Antimalarial activity against Plasmodium cynomolgi infected in rhesus monkey assessed as disease cure at 1 mg/kg administered daily for 7 days; format: functional, organism-based; set-up: dose 1 mg/kg
Summary of the method: (§2)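 Rhesus monkeys infected with P. cynomolgi, dosed once daily for 7 days at each listed mg/kg level. Cures were recorded as the number of monkeys cured over the number treated.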

[13] = system: Plasmodium cynomolgi; experiment: Antimalarial activity against Plasmodium cynomolgi infected in rhesus monkey assessed as disease cure at 0.5 mg/kg administered daily for 7 days; format: functional, organism-based; set-up: dose 0.5 mg/kg; summary of the method: as §2
[14] = system: Plasmodium cynomolgi; experiment: Antimalarial activity against Plasmodium cynomolgi infected in rhesus monkey at 0.50 mg/kg administered daily for 7 days; format: functional, organism-based; set-up: dose 0.5 mg/kg
[15] = system: Plasmodium cynomolgi; experiment: Antimalarial activity against Plasmodium cynomolgi infected in rhesus monkey at 0.25 mg/kg administered daily for 7 days; format: functional, organism-based; set-up: dose 0.25 mg/kg; summary of the method: as §2
[16] = system: Mus musculus; experiment: Toxicity in mouse infected with Plasmodium berghei assessed as animal death at 160 mg/kg, sc; format: organism-based; set-up: dose 160 mg/kg, route subcutaneous; conditions: in vivo
[17] = system: Mus musculus; experiment: Toxicity in mouse infected with Plasmodium berghei assessed as animal death at 320 mg/kg, sc; format: organism-based; set-up: dose 320 mg/kg, route subcutaneous; conditions: in vivo

SMILES	MST [1] [days]	MST [2] [days]	MST [3] [days]	Activity [4]	Activity [5]	Activity [6]	Activity [7]	Activity [8]	MST [9] [days]	MST [10] [days]	MST [11] [days]	Activity [12]	Activity [13]	Activity [14]	Activity [15]	Activity [16]	Activity [17]
COc1cc([N+](=O)[O-])c2nccc(Oc3ccc(Cl)cc3)c2c1	3.5	6.1	10.1	Active	Active	Active	Non-toxic	inactive	–	–	–	–	–	–	–	–	–
COc1cc(NC(C)CCCN)c2nccc(SC)c2c1 (centres undefined)	0.1	0.1	1.3	–	inactive	inactive	–	inactive	3.5	6.7	8.1	–	–	–	–	–	–
COc1cc(NC(C)CCCN)c2nccc(C)c2c1 (centres undefined)	–	–	5.5	–	–	Active	Toxic	–	9	10.1	–	Active	Active	–	–	–	–
COc1cc(NC(C)CCCCN)c2nccc(C)c2c1.O=P(O)(O)O (centres undefined)	5.8	7	10.4	Active	Active	Active	Non-toxic	–	–	–	–	Active	–	inactive	–	–	–
COc1cc(NCCCN)c2nccc(C)c2c1.Cl	–	–	–	–	–	–	Toxic	–	3.9	5.5	–	–	–	–	inactive	–	–
COc1cc(NC(C)CCCN)c2ncccc2c1 (centres undefined) [PRIMAQUINE]	–	5	9.4	–	–	–	Toxic	–	–	–	–	Active	–	–	inactive	Toxic	Toxic

Reference: ChEMBL document CHEMBL3272114, “Antimalarials. 10. Synthesis of 4-substituted primaquine analogues as candidate antimalarials” (J Med Chem, 1977)
